Data as given in PMC4709821 (ACS Infectious Diseases, 2015).
In brackets after ≈: the same amount, converted by molar mass.

Experiments:
C. neoformans [1] = conditions: cited from earlier work
Mpk1 phosphorylation = assay: Western blot of Mpk1 phosphorylation in C. neoformans; assay type: cell-based; conditions: exponential phase cells, MPK1-FLAG strain
[2] = system: Rlm1-lacZ reporter of CWIP activity; assay: Rlm1-lacZ cell wall integrity pathway; assay type: cell-based, S. cerevisiae; conditions: exposure of cells harboring the reporter plasmid
How it was run: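 S. cerevisiae CRY2 (W303 background) carried a plasmid with lacZ driven by two consensus Rlm1 binding sites. Cells were grown overnight in SC lacking uracil at 30 °C, diluted to 0.1 OD600 in YPD and grown to 0.4. They were dispensed at 0.05 OD600, and test compound was pinned in. Plates stood 4 h at room temperature before Gal-Screen luminescence read-out against solvent wells. Values are the mean of three replicates.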

[3] = system: protein kinase C 1 (Pkc1); assay: Cellular protein kinase C activity; assay type: biochemical, C. neoformans; conditions: cell lysates
How it was run: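 Cells were grown overnight in YPD at 30 °C, washed three times in DPBS, adjusted to 1 × 10^7 cells/mL and lysed with glass beads in kit extraction buffer. Equal total protein plus a dilution series of test compound went into each reaction with a fluorescent Pkc1-specific substrate for 30 min. Products were separated on agarose gel, quantified by densitometry and expressed as % of DMSO reactions. Staurosporine served as reference inhibitor.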

C. neoformans mpk1Δ = assay: MIC against the congenic mpk1Δ strain; assay type: cell-based, Cryptococcus neoformans; conditions: 30 °C
How it was run: (§1)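 MIC was determined by the CLSI-approved method, read at a 72 h end point. Congenic CM108 and mpk1Δ strains came from the Fungal Genetics Stock Center. CM108 was tested at 30 and 37 °C and mpk1Δ at 30 °C.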

C. neoformans [4] = assay: Alamar blue viability assay with and without 1 M sorbitol; assay type: cell-based, Cryptococcus neoformans
How it was run: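 C. neoformans was grown overnight in YPD at 30 °C and seeded at 1.5 × 10^4 cells/mL into a dilution series of test compound, in synthetic complete medium with or without 1 M sorbitol. Plates ran 24 h at 37 °C, then Alamar blue (1:10) was added for 2 h at 37 °C. Fluorescence (Ex 544/Em 590) was compared to DMSO wells, and IC50 was obtained by curve fitting.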

C. neoformans H99 cells = assay: Checkerboard assay of interaction with caspofungin; assay type: cell-based, Cryptococcus neoformans
[5] = Stability in mouse plasma; assay type: in vitro ADME; conditions: after 5 h of incubation
[6] = Stability in human plasma; assay type: in vitro ADME; conditions: after 5 h of incubation
HEK293 cells = assay: Mammalian cell cytotoxicity; assay type: cell-based, human; conditions: higher concentrations not tested
[7] = system: C. neoformans strain CM108; assay: MIC at 30 and 37 °C with strain CM108; assay type: cell-based; conditions: Cryptococcus neoformans
How it was run: as §1

## OC(Cn1cncn1)(Cn1cncn1)c1ccc(F)cc1F [fluconazole]
C. neoformans [1]
  AK activity compared to solvent controls: no increase

## O=S(=O)(O)c1cc(Nc2nc(Nc3ccccc3)nc(N(CCO)CCO)n2)ccc1/C=C/c1ccc(Nc2nc(Nc3ccccc3)nc(N(CCO)CCO)n2)cc1S(=O)(=O)O [Calcofluor white]
Mpk1 phosphorylation
  Mpk1 phosphorylation caused by the agent alone: induced phosphorylation of Mpk1
[2]
  increase in β-galactosidase activity: 5 fold

## CN[C@@H]1C[C@H]2O[C@@](C)([C@@H]1OC)n1c3ccccc3c3c4c(c5c6ccccc6n2c5c31)C(=O)NC4 [staurosporine, reference compound]
[3]; data not shown
  reduction in Pkc1 activity: 25%

## Cc1ccc(C(C)C)c(OCCn2c(S)nc3ccccc32)c1 [Compound 1, 1-(2-(2-isopropyl-5-methylphenoxy)ethyl)-1H-benzo[d]imidazole-2(3H)-thione]
C. neoformans mpk1Δ
  activity against strain from which MPK1 has been deleted: active
C. neoformans [4]
  sorbitol suppression of anticryptococcal activity: sorbitol-suppressable
[3]; concentrations as high as 10-fold above its MIC
  protein kinase C activity as percentage of DMSO-treated samples: 91 ± 3%
C. neoformans H99 cells; combination of 1 with caspofungin, 1 at 2-fold below its MIC
  fractional inhibitory concentration index (FICI): 0.625
C. neoformans H99 cells; subinhibitory concentrations of 1
  reduction of the concentration of caspofungin needed to inhibit C. neoformans: 8 fold
[5]
  remaining intact in plasma: 100%
[6]
  remaining intact in plasma: 100%
HEK293 cells
  concentration up to which nontoxic: ≥ 80 µM
[7]; CM108, 30 °C
  MIC: 16 µg/mL (≈ 49 µM)
[7]; CM108, 37 °C
  MIC: 8 µg/mL (≈ 24.5 µM)

## CCN(CC)CCOc1ccc(C(=C(Cl)c2ccccc2)c2ccccc2)cc1 [clomiphene]
C. neoformans [1]; positive control of the screen
  AK signal / cell lysis: strong AK signal
